We go through four compounds from ChEMBL document CHEMBL1150804, “Nonnucleoside inhibitor of measles virus RNA-dependent RNA polymerase complex activity” (Antimicrob Agents Chemother, 2007).

Activity calls are given as the source filed them. The calls are words filed in the database; no cut-off is given here.

Data set [1] in a line: Selectivity index, ratio of CC50 for african green monkey Vero cells by trypan blue exclusion assay to IC50 for measles virus Edm. In kind it is functional.
Data set [2] in a line: Cytotoxicity against african green monkey Vero cells expressing human SLAM by Promega assay. It counts as cell-based. To be noted: chlorocebus sabaeus. In outline:
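LDH-release assay: 12,000 cells/well exposed 24 h at 37°C to twofold compound dilutions (top 150 μM, or 300 μM for one compound), four replicates. Formazan read at 490 nm; % viability = 100 − [(experimental − background)/(maximum − background) × 100]; four experiments.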

A short description of data set [3]: Selectivity index, ratio of CC50 for african green monkey Vero cells by Promega assay to IC50 for measles virus Edm. In kind it is functional.
Data set [4] has as its system Measles morbillivirus. The experiment in a line: Antiviral activity against measles virus Edm in Vero cells expressing human SLAM assessed as reduction of virus yield. It counts as functional, organism-based.
Data set [5] in a line: Cytotoxicity against african green monkey Vero cells expressing human SLAM assessed as reduction in viable cells after 30 hrs by trypan blue exclusion assay. To be noted: chlorocebus sabaeus. In kind it is cell-based. In outline:
(§1)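 Trypan blue exclusion: 2 × 10^5 cells/well with fivefold compound dilutions (top 500 μM), 37°C for 30 h, three replicates per concentration. Detached cells stained with trypan blue 15 min at room temperature; live cells counted on a hemacytometer; expressed vs DMSO controls; three experiments.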

Data set [6] concerns Measles morbillivirus. The experiment in a line: Antiviral activity against measles virus Edm in Vero cells expressing human SLAM assessed as reduction of virus yield preincubated in culture medium for 24 hrs. In kind it is functional, organism-based.
For data set [7], the system named is Measles virus genotype D7. The experiment in a line: Antiviral activity against measles virus genotype D7 assessed as reduction of virus yield. In kind it is functional, organism-based. The following applies: Measles morbillivirus. An outline of the steps: (§2)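 Clinical MV isolates (grown on Vero-SLAM) infected at MOI 0.1 PFU/cell into 4 × 10^5 cells with threefold compound dilutions (top 37.5 μM) or DMSO at 37°C. At 36 h, cell-associated virus titered by TCID50; EC50 at 50% of DMSO yield; two experiments.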

For data set [8], the system named is Measles morbillivirus. The experiment in a line: Antiviral activity against measles virus assessed as inhibition of viral H and F protein-mediated cell-cell fusion. It counts as functional, organism-based. In outline: (§3)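 Cells (6 × 10^5/well) transfected with 4 μg each of MV H and F plasmids; at 4 h moved into wells with twofold compound dilutions (top 150 μM). Fusion scored microscopically, photographed at 24 h; at 48 h syncytium-linked cytotoxicity measured by LDH-release assay, % vs DMSO; four replicates.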

For data set [9], the system named is Measles morbillivirus. The experiment in a line: Antiviral activity against measles virus genotype B3-2 assessed as reduction of virus yield. It counts as functional, organism-based. An outline of the steps:
as §2

The test system of data set [10] is Measles virus genotype D6. The experiment in a line: Antiviral activity against measles virus genotype D6 assessed as reduction of virus yield. It counts as functional, organism-based. To be noted: Measles morbillivirus. An outline of the steps: as §2
The subject of data set [11] is Measles morbillivirus. The experiment in a line: Antiviral activity against measles virus assessed as inhibition of viral H and F protein-mediated cell-cell fusion at 15 uM. In kind it is functional, organism-based. In outline: as §3
For data set [12], the system named is Measles morbillivirus. The experiment in a line: Antiviral activity against measles virus genotype G3 assessed as reduction of virus yield. In kind it is functional, organism-based. An outline of the steps: as §2
The subject of data set [13] is Measles virus genotype A. Put plainly: Antiviral activity against measles virus genotype A assessed as reduction of virus yield. In kind it is functional, organism-based. The following applies: Measles morbillivirus. In outline:
as §2

Data set [14] deals with Vero. Put plainly: Cytotoxicity against african green monkey Vero cells expressing human SLAM assessed as reduction in viable cells at 500 uM after 30 hrs by trypan blue exclusion assay. The following applies: chlorocebus sabaeus. It counts as cell-based. In outline: as §1
Data set [15] relates to Measles morbillivirus. Put plainly: Antiviral activity against measles virus genotype G2 assessed as reduction of virus yield. In kind it is functional, organism-based. An outline of the steps: as §2
For data set [16], the system named is Morbillivirus canis. Put plainly: Antiviral activity against Canine distemper virus assessed as reduction of virus yield. In kind it is functional, organism-based. In outline:
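Virus-yield dose-response: 4 × 10^5 cells/well infected at MOI 0.1 PFU/cell (CDV stocks grown on Vero-dogSLAM) with twofold compound dilutions (top 75 μM) or DMSO; kept at 37°C with compound. At 36 h, cell-associated virus titered by TCID50 (Spearman-Karber); titers normalized to DMSO; EC50 taken at 50% of DMSO yield; two experiments.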

The subject of data set [17] is Measles morbillivirus. Put plainly: Antiviral activity against measles virus genotype C assessed as reduction of virus yield. In kind it is functional, organism-based. An outline of the steps:
as §2

Data set [18] has as its system BSR T7/5. Put plainly: Inhibition of Nipah virus RNA-dependent RNA polymerase complex activity in BSR T7/5 cells assessed as CAT promoter expression by minireplicon assay. It counts as cell-based. To be noted: Henipavirus nipahense. In outline: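 BSR T7/5 cells (T7 polymerase-expressing) transfected with plasmids for Nipah L (0.4 μg), N (1.25 μg), P (0.8 μg) plus 3.5 μg Nipah CAT minigenome reporter; controls lacked L plasmid. Compound added 2 h posttransfection in threefold dilutions (highest 30 μM), DMSO controls.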
A general note: A replicon is a self-replicating genome or part of one, used to study replication in cells.

In data set [19] the test system is Measles morbillivirus. Put plainly: Antiviral activity against measles virus assessed as reduction of virus yield at 15 uM administered 12 hrs postinfection. In kind it is functional. On the set-up: scale not given: the % may be the effect or the level left. In outline: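 One-step time-of-addition: 3 × 10^5 cells infected with MV at MOI 1.0 PFU/cell; compound (15 μM final) added at set times postinfection; DMSO controls. At 20 h postinfection, cell-associated virus harvested and titered by TCID50; two experiments.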

The test system of data set [20] is Measles morbillivirus. The experiment in a line: Antiviral activity against measles virus assessed as inhibition of virus mediated cytopathogenicity at 15 uMby syncytium formation assay. To be noted: 15 uM. In kind it is functional, organism-based. (Protection from cytopathic effect is a common read-out in antiviral testing.)
Data set [21] concerns Measles morbillivirus. The experiment in a line: Antiviral activity against measles virus assessed as inhibition of viral H and F protein-mediated cell-cell fusion at 150 uM. It counts as functional, organism-based. An outline of the steps: as §3
Data set [22] relates to Escherichia phage T7. Put plainly: Inhibition of Enterobacteria phage T7 polymerase assessed as F protein synthesis by in vitro transcription/translation assay. In outline:
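Cell-free rabbit reticulocyte lysate with 0.5 μg T7-promoter MV F plasmid, 20 μCi [35S]methionine and 50 μM compound or DMSO, 30°C for 90 min. Products separated on 12% SDS gels and autoradiographed. Control: plasmid with F gene reversed relative to the T7 promoter.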

Data set [23] deals with Measles morbillivirus. The experiment in a line: Antiviral activity against measles virus genotype D9 assessed as reduction of virus yield. It counts as functional, organism-based. In outline:
as §2

Data set [24] concerns Measles morbillivirus. Put plainly: Antiviral activity against measles virus genotype H2 assessed as reduction of virus yield. In kind it is functional, organism-based. An outline of the steps: as §2
Data set [25] relates to Measles morbillivirus. The experiment in a line: Antiviral activity against measles virus Alaska assessed as reduction of virus yield in presence of 10 mg/ml BSA. In kind it is functional, organism-based. An outline of the steps: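 Specificity test with MV-Alaska: 4 × 10^5 cells infected in serum-free medium at MOI 0.1 or 0.5 PFU/cell with fourfold dilutions (top 12.5 μM), with or without BSA at 10 mg/ml final.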

Data set [26] deals with Human parainfluenza virus 2. The experiment in a line: Antiviral activity against human parainfluenza virus 2 assessed as reduction of virus yield at 75 uM. In kind it is functional, organism-based. To be noted: Human orthorubulavirus 2.
In data set [27] the test system is BSR T7/5. Put plainly: Inhibition of measles virus RNA-dependent RNA polymerase complex activity in BSR T7/5 cells assessed as CAT promoter expression by minireplicon assay. It counts as cell-based. To be noted: Measles morbillivirus. An outline of the steps: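 BSR T7/5 cells (5 × 10^5) transfected with MV L (0.24 μg), N (0.94 μg), P (0.29 μg) plasmids plus 2 μg CAT minigenome; controls lacked L. At 2 h, threefold compound dilutions (top 30 μM) or DMSO added.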

Usually CC50 stands for the concentration that lowers cell viability or growth by half. By EC50 is commonly meant the concentration at which the effect is half-maximal. Regarding `Cc1ccc2[nH]c(=O)c(CNS(=O)(=O)c3ccccc3)c(-c3ccccc3)c2c1`, the “Ratio CC50/EC50” value in data set [1] is 4.5; in data set [3], above 10. In addition, the 50% cytotoxic concentration (CC50) in [2] was above 150000 nM. Moreover, the EC50 in [4] was found to be 15700 nM. Moreover, the CC50 at 30 h in data set [5] turned out to be 71000 nM.

As to `Cn1nc(C(F)(F)F)cc1C(=O)Nc1ccc(S(=O)(=O)N2CCCC2)cc1`, the result in data set [6], in data set [8], in data set [20], in data set [25] and in [27] was Active. The EC50 in data set [7] is 80 nM; in [9] it was 140 nM; in data set [10], 100 nM; in data set [12], 110 nM; in data set [13] it was 240 nM; in data set [15], 50 nM. For the same compound, the EC50 in [16] was 28000 nM; in data set [17], 110 nM; in data set [23], 90 nM; in data set [24] it was 35 nM; in data set [4], 240 nM; in data set [26] it was above 75000 nM. Moreover, the outcome in data set [11], in data set [18], in data set [21] and in data set [22] was inactive. Besides, in data set [2], the CC50 was above 300000 nM. In addition, the figures for the Activity in [14] and in data set [19] were 20% and 99.9%, respectively. Also, in data set [5], the CC50 at 30 h was above 500000 nM.

Regarding `Cc1ccc2nsnc2c1S(=O)(=O)Nc1ccc(Cl)cc1`, the midpoint of cytotoxicity in [2], the CC50, lay at 100000 nM. Further, in [3], the “Ratio CC50/EC50” value was 50. Moreover, in data set [4], the 50% effective concentration (EC50) came to 2000 nM.

Regarding `O=C(NC(=O)N(c1ccc(Cl)cc1)S(=O)(=O)c1ccccc1)Nc1ccccc1Cl`, in [2], the CC50 came out at 121000 nM. For the same compound, the “Ratio CC50/EC50” value in data set [3] came out at 43.2. In data set [4], the 50% effective concentration (EC50) was 2800 nM.
